Only a selection was taken, and hits are over-represented in it overall.
PolyA inh = blocks polyadenylation in yeast reporter cells; S. cerevisiae SKY197-pL101 polyadenylation reporter, beta-gal luminescence; efflux-impaired pdr1/pdr3 knockout yeast; score 100 = 6 SD above DMSO; activity score, % at 12 µM; 300,000 tested, 0.02% active;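 active means lowest replicate activity score at least 50, where 100 means six control SD above control mean; inconclusive means lowest score under 50 but half or more replicates reach 50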;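 further: yeast exposed to compound for 9 h at 30 °C; higher score means more reporter readthrough which indicates perturbed polyadenylation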
NLRP3 yeast inh = NALP3 inhibition in yeast; Yeast reconstituted NLRP3/ASC/caspase-1, beta-gal luminescence, 24 h; inhibition, % at 10 µM; 330,000 tested, 0.39% active; AID 2825;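 active means inhibition of 50% or more; inactive means inhibition below 50%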;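 further: plate controls were induced DMSO wells for no effect and uninduced yeast grown without galactose for full effect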
Calb FLC = affects C. albicans growth with fluconazole. 300,000 tested, 0.57% active. growth inhibition, % (concentration not given with the values). C. albicans CaCi-2 (fluconazole-resistant clinical isolate) + fluconazole, Alamar Blue growth, 48 h;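 active means growth inhibition above about 58% in most replicates, limit read from the data, passing the limit was not always enough; inconclusive means exactly half the replicates above a set limit; inactive means most replicates below a set limit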;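 further: all wells also contain fluconazole at 8 µg/ml as a sub-toxic cotreatment; 0% = median of DMSO wells and 100% = median of geldanamycin control wells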
Lmaj promast = Leishmania major promastigote growth inhibition; 200,000 tested, 9% active; Leishmania major promastigotes, resazurin fluorescence viability; inhibition, % at 10 µM; AID 1063; in the data active means inhibition above about 50%;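 further: promastigotes grown with compound for 44 hours at 28 °C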
NALP1 yeast inh = NALP1 inhibition; inhibition, % at 10 µM; S. cerevisiae NALP1/ASC/caspase-1 growth, X-gal OD620, 72 h; 280,000 tested, 0.61% active; in the data active means inhibition mostly above about 24%, no sharp cut-off; inactive means mostly below about 32%
T cruzi inh = blocks replication of Trypanosoma cruzi | T. cruzi beta-gal in NIH3T3, luminescence, 90 h | inhibition, % (test concentration not listed) | AID 1885 | 300,000 tested, 1.4% active;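 active means mean inhibition across valid replicates above about 55%, limit read from the data; inconclusive means mean below that limit but half or more replicates reach it; inactive means mean below it, under half of replicates reach it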;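 further: signal also drops with host cell toxicity which is not excluded here; 0% = plate median of DMSO wells and 100% = zero luminescence signal; higher percent means less beta-gal luminescence so fewer parasites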
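Incubation – ≥90 h infection period, 3 h prior cell attachment · System – NIH/3T3 fibroblasts plus reporter T. cruzi · Doses – compound pinned at 50 nL/well, DMSO · Read-out basis – percent inhibition of parasite-derived β-gal signal · Signal – luminescent β-galactosidase signal after 60 min lysis · Also added – 5000 T. cruzi trypomastigotes/well · Medium – Low-serum DMEM with 2% FBS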
Numbers without * were called inactive.

Results for Cc1nnc2n(Cc3ccccc3)c(=O)c3c4c(sc3n12)COC(C(C)C)C4 (stereo not given) ?
PolyA inh: 2; NLRP3 yeast inh: 7; Calb FLC: 20; Lmaj promast: 55*; NALP1 yeast inh: 3; T cruzi inh: 7

How did OC(Cc1cccnc1)(Cc1cccnc1)c1cc2ccccc2[nH]1 do in these assays?
PolyA inh: 7; NLRP3 yeast inh: 10; Calb FLC: 11; Lmaj promast: 55*; NALP1 yeast inh: 27; T cruzi inh: 21

How did COc1ccc(C(NC(=O)c2cccnc2)c2cc(Cl)c3cccnc3c2O)cc1OC (stereo not given) do in these assays?
PolyA inh: 16; NLRP3 yeast inh: 12; Calb FLC: 7; Lmaj promast: 98*; NALP1 yeast inh: 6; T cruzi inh: inconclusive

How did Cc1cc(C)c(OCCN(C)C)c(Cl)c1 do in these assays?
PolyA inh: 4; NLRP3 yeast inh: -7; Calb FLC: 15; Lmaj promast: 1; NALP1 yeast inh: -8; T cruzi inh: 30

How did CC(=O)c1sc(N/N=C2\CC3CC2C(C)C3(C)C)nc1C (stereo not given) do in these assays?
PolyA inh: -8; NLRP3 yeast inh: 15; Calb FLC: inconclusive; Lmaj promast: 91*; NALP1 yeast inh: -16; T cruzi inh: 42

Results for O=C(CCc1ccc(Oc2cc([N+](=O)[O-])cc([N+](=O)[O-])c2)cc1)N1CCCCC1 ?
PolyA inh: -24; NLRP3 yeast inh: 8; Calb FLC: 6; Lmaj promast: 92*; NALP1 yeast inh: 34; T cruzi inh: 45

Results for CCCCn1c(C)cc(C)c(S(=O)(=O)c2ccccc2C)c1=O ?
PolyA inh: -19; NLRP3 yeast inh: -7; Calb FLC: 4; Lmaj promast: 97*; NALP1 yeast inh: -5; T cruzi inh: 7

How did CC1Cc2ccccc2N1S(=O)(=O)c1cccc(C(=O)N2CCN(c3ncccn3)CC2)c1 (stereo not given) do in these assays?
PolyA inh: 4; NLRP3 yeast inh: -6; Calb FLC: 19; Lmaj promast: 77*; NALP1 yeast inh: 5; T cruzi inh: 6

How did Cc1ccc2[nH]c(=O)c(CN(CC3CCCO3)C(=S)NCc3ccco3)cc2c1 (stereo not given) do in these assays?
PolyA inh: -3; NLRP3 yeast inh: 20; Calb FLC: -1; Lmaj promast: 57*; NALP1 yeast inh: 5; T cruzi inh: 1

Results for Cc1ccc(CN=c2c([N+](=O)[O-])nn(-c3cccc(Cl)c3)n2O)cc1 ?
PolyA inh: -20; NLRP3 yeast inh: 18; Calb FLC: -13; Lmaj promast: 20; NALP1 yeast inh: 0; T cruzi inh: 24

Results for N#Cc1c(N)nc2c3c(sc(=N)c2c1N)NC(=O)CC3c1c(F)cccc1Cl (stereo not given) ?
PolyA inh: 3; NLRP3 yeast inh: 16; Calb FLC: -22; Lmaj promast: 100*; NALP1 yeast inh: -28; T cruzi inh: -9

What do the screens show for `O=C(Nc1ccc(C(F)(F)F)cc1)N1CCN(c2ccnc3cc(Cl)ccc23)CC1`?
PolyA inh: -6; NLRP3 yeast inh: 19; Calb FLC: 24; T cruzi inh: 69*

What do the screens show for `COc1ccccc1CNC(=O)c1nccnc1CO`?
PolyA inh: 4; NLRP3 yeast inh: 10; Calb FLC: 0; NALP1 yeast inh: 15; T cruzi inh: 2

Results for CCC(=O)NC(c1ccccc1OC)c1ccc2cccnc2c1O (stereo not given) ?
PolyA inh: 6; NLRP3 yeast inh: 16; Calb FLC: 103*; Lmaj promast: 100*; NALP1 yeast inh: -62; T cruzi inh: 60*

Results for O=C(NCCCn1ccnc1)c1cc2c(s1)CCCCC2 ?
NLRP3 yeast inh: -1; Calb FLC: -10; Lmaj promast: 60*; NALP1 yeast inh: 10; T cruzi inh: -7

Results for COc1ccc(-n2c(SCC(=O)Nc3ccc4c(c3)OCO4)nc3c(c2=O)SCC3)cc1 ?
PolyA inh: 1; NLRP3 yeast inh: 6; Calb FLC: 6; Lmaj promast: 11; NALP1 yeast inh: 1; T cruzi inh: 17

What do the screens show for `CCCn1nnc(NC(=O)c2ccc3ccccc3c2)n1`?
PolyA inh: 17; NLRP3 yeast inh: 15; Calb FLC: 4; Lmaj promast: 19; NALP1 yeast inh: 8; T cruzi inh: -6

What do the screens show for `Cn1c(-c2ccc3c(c2)OCO3)cnc1NCc1cccc(O)c1`?
PolyA inh: -5; NLRP3 yeast inh: 23; Calb FLC: -8; Lmaj promast: 63*; NALP1 yeast inh: -7; T cruzi inh: -16

Results for COc1cc(Cc2ccc(N)c(OC)c2)ccc1N ?
PolyA inh: 3; NLRP3 yeast inh: 10; Calb FLC: 0; Lmaj promast: -6; NALP1 yeast inh: 32; T cruzi inh: 9

How did OCC1(Cc2ccccc2)CCN(Cc2cnc(-c3ccc(Cl)cc3)nc2)CC1 do in these assays?
PolyA inh: -20; NLRP3 yeast inh: 16; Calb FLC: 8; Lmaj promast: -4; NALP1 yeast inh: 4; T cruzi inh: 24

What do the screens show for `CCN(CC(=O)Nc1c(F)cccc1F)C(=O)c1csc2c1CCCC2`?
PolyA inh: -6; NLRP3 yeast inh: 26; T cruzi inh: -5

How did Cc1ccc(NC(=O)C2SC(=Nc3ccccc3)C(C(=O)Nc3ccc(Cl)cc3)=C2N)cc1 (stereo not given) do in these assays?
Lmaj promast: -6; NALP1 yeast inh: -6

How did COc1cccc(CNC(=O)CCNS(=O)(=O)c2ccc(Br)s2)c1 do in these assays?
PolyA inh: -1; NLRP3 yeast inh: 25; Calb FLC: 5; NALP1 yeast inh: 3; T cruzi inh: -8

How did Fc1ccc(-c2csc(N3CCC(c4ccccc4)C3)n2)cc1 (stereo not given) do in these assays?
PolyA inh: 8; NLRP3 yeast inh: 3; Calb FLC: 4; Lmaj promast: -5; NALP1 yeast inh: 32*; T cruzi inh: -6

What do the screens show for `O=C(Nc1ccccc1)c1ccc2snnc2c1`?
PolyA inh: 6; NLRP3 yeast inh: 21; Calb FLC: 22; Lmaj promast: 77*; NALP1 yeast inh: 5; T cruzi inh: -4

How did C/C(=N\NC(=O)C(N)=O)c1cccc([N+](=O)[O-])c1 do in these assays?
PolyA inh: -12; NLRP3 yeast inh: 13; Calb FLC: -1; Lmaj promast: -2; NALP1 yeast inh: 2; T cruzi inh: 5

What do the screens show for `CC12CCC(=O)N1C(C(=O)Nc1ccc(Cl)c(S(=O)(=O)N3CCCCC3)c1)CS2` (stereo not given)?
PolyA inh: 14; NLRP3 yeast inh: 27; Calb FLC: -3; T cruzi inh: 20

Results for Cc1ccc(C)c(NC2=C(Cl)C(=O)OC2OC(C)C)c1 (stereo not given) ?
PolyA inh: -6; NLRP3 yeast inh: 19; Calb FLC: 0; Lmaj promast: 9; NALP1 yeast inh: 7; T cruzi inh: 0

Results for COc1cc(C(=O)NNC(=S)NC(=O)c2ccc(F)cc2)cc(OC)c1OC ?
PolyA inh: -38; NLRP3 yeast inh: 6; Calb FLC: -4; T cruzi inh: 65*

Results for COc1ccc(OC)c(NC(=O)CSc2nnc(-c3cnccn3)n2C)c1 ?
PolyA inh: 9; NLRP3 yeast inh: 0; Calb FLC: -1; NALP1 yeast inh: 8; T cruzi inh: 0
